Source: PubChem BioAssay
Shown are actives, neighbours in structure and some others; about 2.8% of the full set was active somewhere.
NPY1 pot ag = potentiates or activates human NPY-Y1 receptor; P25929; NPY-Y1 expressing cells, potentiator/agonist activation; activation, % at 3.6 µM; 220,000 tested, 0.37% active; in the data active = activation above about 33%, passing the limit was not always enough;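 also: cells stimulated with NPY at EC10 then isoproterenol at EC100; 0% = low agonist plus stimulus and 100% = saturating agonist plus stimulus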
Target sequence (P25929 whole entry, looked up): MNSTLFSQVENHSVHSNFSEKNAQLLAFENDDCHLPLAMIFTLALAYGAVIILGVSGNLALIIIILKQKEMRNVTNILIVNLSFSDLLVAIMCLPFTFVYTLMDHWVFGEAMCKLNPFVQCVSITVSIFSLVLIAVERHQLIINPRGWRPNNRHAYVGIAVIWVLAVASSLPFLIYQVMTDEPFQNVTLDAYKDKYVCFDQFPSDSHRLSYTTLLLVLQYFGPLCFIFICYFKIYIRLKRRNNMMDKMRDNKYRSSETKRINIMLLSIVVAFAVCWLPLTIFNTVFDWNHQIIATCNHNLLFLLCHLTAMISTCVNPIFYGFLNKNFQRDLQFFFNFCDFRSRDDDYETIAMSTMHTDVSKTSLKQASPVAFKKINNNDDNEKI
PGE2 EP2 inh = EP2 receptor (human) inhibition; C6 glioma cells expressing human EP2, cAMP TR-FRET; cells stimulated with saturating PGE2; inhibition, % at 25 µM; 260,000 tested, 0.52% active; AID 1422;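 active = percent inhibition above 40 after rounding to a whole number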;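 also: rat C6 glioma host cells with rolipram phosphodiesterase inhibitor present; the protocol text gives 20 µM as final concentration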
EP2 modulator = EP2 receptor (human) modulation | 260,000 tested, 0.83% active | EP2-expressing cells, cAMP HTRF FRET, PGE2 co-stimulation | AID 940 | P43116 | induction, % at 25 µM;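 active = compounds whose cAMP rise, as percent of the full-agonist control response, exceeds 60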;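 also: rat C6 glioma line stably carrying human EP2 under a CMV promoter; the protocol text gives 20 µM as final concentration; 100% = response of wells given 1 µM PGE2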
NPY-Y1 antag = antagonists of human neuropeptide Y receptor Y1; P25929; HEK293-CNG Y1 cells, membrane potential fluorescence; NPY at EC95, then isoproterenol; inhibition, % at 3.6 µM; 200,000 tested, 1% active;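 active = inhibition above the campaign mean inhibition of all tested compounds plus 3 SD, cut at about 20% in these data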;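 also: 0% = DMSO wells given NPY plus isoproterenol and 100% = isoproterenol alone without NPY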
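System: HEK293 cells with Y1 receptor plus CNG channel / Probe or stimulus: NPY 25 nM then isoproterenol 1 µM plus Ro 20-1724 25 µM / Compound: one concentration, 3.6 µM, in 0.4% DMSO / Schedule: compound incubation 1 h at room temperature, readout 45 min post-stimulation / Measured by: membrane potential fluorescence / Read-out: % inhibition of NPY effect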
NPY-Y2 PAM-ag = potentiates or activates human NPY-Y2 receptor; P49146; cells expressing NPY-Y2, potentiator/agonist read-out; activation, % at 3.6 µM; 220,000 tested, 0.45% active; AID 1359; in the data active = activation above about 27%;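 also: cells stimulated with NPY near EC25 plus isoproterenol at EC100; 0% = vehicle plus submaximal agonist and 100% = vehicle plus saturating agonist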
NPY Y2 blocker = blocks the human neuropeptide Y Y2 receptor | P49146 | NPY-Y2 expressing cells, antagonist mode | inhibition, % at 2.7 µM | 140,000 tested, 0.99% active | AID 793; in the data active = inhibition above about 17%;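 also: 0% = vehicle with agonist challenge and 100% = reference antagonist with challenge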
EP2 cAMP induct = human EP2 receptor cAMP induction, negative in counter-screens; shares compounds with EP2 modulator; C6 glioma EP2 cells, cAMP HTRF induction; plus low (about EC15) PGE2 agonist; calls only at 20 µM (by protocol); 1,300 tested, 47% active; AID 1080;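 active = cAMP induction above 50% in the main assay while under 30% in all four parallel counter assays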;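 also: rat C6 glioma cells stably expressing human EP2 receptor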
* hit, by the source's call; i = inactive; · = not tested or not shown; + = active, no number; ! = a repeat was not active.

SMILES	NPY1 pot ag	PGE2 EP2 inh	EP2 modulator	NPY-Y1 antag	NPY-Y2 PAM-ag	NPY Y2 blocker	EP2 cAMP induct
CCOc1ccc(CC(=O)N2CCC(c3ccncc3)CC2)cc1	·	3	-68	·	·	·	·
COc1ccc(C(c2nnnn2C2CCCCC2)N2CCc3ccccc3C2)c(OC)c1 (centres undefined)	·	10	-8	·	·	·	·
CC1(C)CCc2c([nH]c3ccccc3c2=O)O1	-2	19	2	4	5	·	·
Cc1cccc(-n2c(=S)[nH]c3c(oc4ccccc43)c2=O)c1	-8	13	71*	1	8	3	i
CCC1(CC)Cc2ccccc2-c2nc(NCCO)[nH]c(=O)c21	-5	16	69*!	-3	6	-1	i
CCCCc1c(C)nc2ccc(Br)cc2c1SCCC#N	-65	12	56	17	-22	12	·
CCOc1ccc(-c2nnc3n2N=C(c2ccc(OC)cc2)CS3)cc1	-6	3	75*	0	-20	4	+
COc1ccccc1-c1coc2cc(O)ccc2c1=O	·	16	29	·	·	·	·
CN=C1CC(SC)=C1c1ccc(C)cc1	1	56*	72*	-1	-5	4	+
CC1(C)Cc2nc3nc(SCC(=O)Nc4ccccc4)nc(N)c3cc2CO1	-10	6	71*	-3	6	·	+
O=C1/C(=C/c2cccs2)Cc2ccccc21	13	5	10	-1	9	6	·
CCOC(=O)c1sc2nc3c(SCC(=O)O)cc(C(=O)c4cc(F)ccc4O)cn3c(=O)c2c1C	-2	6	77*	-4	-10	6	+
O=C(O)c1ccc(N2C(=O)/C(=C/C=C/c3ccccc3)SC2=S)cc1	15	13	80*	2	10	·	+
Cc1ccc(C)c(/C(O)=C2/C(=O)C(=O)N(Cc3cccnc3)C2c2cccnc2)c1 (centres undefined)	·	14	-5	·	·	·	·
COC(=O)c1ccc(-n2nc(C(F)(F)F)c3c2-c2ccoc2CC3)cc1	-25	10	72*	18	-8	6	i
CCOC(=O)c1c(C=O)c(C)n(Cc2ccccc2Cl)c1C	-39	4	72*	15	-2	15	i
Cc1ccc(-n2c(=S)[nH]c3c(oc4ccccc43)c2=O)cc1	5	14	74*	2	4	2	i
Cc1ccccc1OCc1nc2ccccc2c(=O)n1/N=C/c1ccco1	15	17	67*	6	10	3	i
Cc1ccc(C(=O)C2=C(O)C(=O)N(CCc3ccccc3)C2c2cccs2)o1 (centres undefined)	·	16	38	·	·	·	·
COc1cccc(C(=O)N2CCN(C(=O)c3ccccc3)CC2)c1OC	·	12	4	·	·	·	·
Cn1c(C(O)C(O)c2ccccc2)nc2ccccc21 (centres undefined)	9	21	12	-5	6	·	·
C#CCOc1ccc(C2NC(=O)NC(C)=C2C(=O)Nc2ccc(C)c(C)c2)cc1OCC (centres undefined)	·	7	1	·	·	·	·
COc1ccc(-c2c3c([nH]c(=S)c2C#N)CCC3)cc1	5	18	77*	-2	3	1	i
Cc1cccc(C2(O)CCN(C(=O)CCCc3ccncc3)CC2)c1	·	8	-46	·	·	·	·
O=C(Nc1ccccc1N1CCCCC1)c1ccc(F)cc1	-8	6	66*	-1	-8	8	+
SMILES	NPY1 pot ag	PGE2 EP2 inh	EP2 modulator	NPY-Y1 antag	NPY-Y2 PAM-ag	NPY Y2 blocker	EP2 cAMP induct
CSc1nnc(-c2ccccc2)c(-c2ccccc2)n1	9	8	21	·	21	·	·
CCC(C)(C)NC(=O)C(c1cccn1C)N(C(=O)Cn1nnc2ccccc21)c1ccccc1OC (centres undefined)	-12	6	-14	2	4	5	·
COc1cccc2[nH]c3c(N4CCCCC4)ncnc3c12	-53	4	94*	5	-10	0	+
COc1ccccc1OCCCOc1ccc(C)cc1Br	-14	9	38	-2	4	4	·
CC1=C(/C=C/C(C)=C/C=C/C(C)=C/C(=O)O)C(C)(C)CCC1	0	14	62*!	-3	10	-1	+
COc1ccccc1Nc1cc(C)nc2c(C)ccc([N+](=O)[O-])c12	-28	4	80*	5	-13	2	+
CCn1c(COc2ccc(Cl)cc2)nnc1SCC(=O)Nc1ccc2c(c1)OCO2	-8	9	65*	5	-10	4	i
CC(C)CCn1c(N2CCN(c3cccc(Cl)c3)CC2)nc2c1c(=O)[nH]c(=O)n2C	6	8	65*	-2	2	7	i
Cc1ccc(Cl)cc1NC(=O)C(=O)N1CCCCC1	-22	2	15	1	-9	·	·
COc1ccc(-c2csc3nc(C)nc(N4CCC(C)CC4)c23)cc1OC	-29	12	70*	21*	-19	·	i
CCNC(=O)c1cc2c(=O)n3ccccc3nc2n(CCCOC)c1=N	·	9	5	·	·	·	·
CCc1cc(NCCO)n2nc3nc(C)cc(C)c3c2n1	·	·	-19	·	·	·	·
CCCCCSc1nnc(-c2ccccc2NC(C)=O)c(=O)[nH]1	-4	10	18	-2	-16	·	·
Cc1cccc(NC(=O)CN2C(=O)C(C)(C)Oc3ccc(C(=O)NC4CCCCC4)cc32)c1	·	7	24	·	·	·	·
O=C(/C=C/Nc1ccccc1Oc1ccccc1)c1ccco1	-29	8	65*	-1	-16	·	i
NCCc1c(-c2ccccc2)n(-c2ccccc2)c2ccccc12	5	3	72*	19	0	·	+
CCS(=O)(=O)N1CCC(c2ccccc2F)CC1	·	10	-35	·	·	·	·
CCCOc1ccccc1CN1CCC(NC(C)=O)(c2ccc(F)cc2)CC1	·	8	-53	·	·	·	·
Clc1cccc(-c2nc3nc4ccccc4nc3n2Cc2ccccc2)c1	6	7	49	11	4	1	·
COc1ccc(-c2cc(C(F)(F)F)nc(NC3CCCC3)n2)cc1OC	-34	8	68*	17	-17	6	i
S=C(Nc1ccc(Cl)cc1)NC1CC2CCCC(C1)N2C1CCCC1 (centres undefined)	-2	31	-35	-1	-2	-3	·
CC(=O)Nc1ccc(S(=O)(=O)N(CCO)Cc2ccccc2)cc1	-10	5	8	4	-1	0	·
CCn1c(=NC(=O)c2ccc(S(=O)(=O)N3CCOCC3)cc2)sc2cccc(OC)c21	-13	15	68*	5	-10	3	i
O=C(NNc1ccc([N+](=O)[O-])cc1[N+](=O)[O-])C1C2CCCCC21 (centres undefined)	-38	8	65*	1	-4	0	+
CCn1c(-c2ccsc2)nc2c1c(=O)[nH]c(=O)n2Cc1ccccc1	9	5	54	-2	15	3	·
